For test [1], the system named is LLC-PK1. Put plainly: Renoprotective activity against cisplatin-induced cytotoxicity in pig LLC-PK1 cells assessed as cell survival at 2.5 uM after 24 hrs by WST-1 assay in presence of 25 uM cisplatin (reference value: 60%). In kind it is functional, Sus scrofa. In a few lines:
(§1)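 Pig kidney LLC-PK1 cells were given 25 µM cisplatin to cause oxidative stress, alongside test compound in dose-response format, up to 10 µM, or up to 2.5 µM for analogues toxic at high doses. Survival was read by WST-1 assay […]. Potency was taken as the concentration giving more than 60% cell survival.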

The subject of test [2] is LLC-PK1. Put plainly: Renoprotective activity against cisplatin-induced cytotoxicity in pig LLC-PK1 cells assessed as cell survival at 10 uM after 24 hrs by WST-1 assay in presence of 25 uM cisplatin (reference value: 60%). It is filed as functional, Sus scrofa. In a few lines: as §1
Test [3] has as its system LLC-PK1. Put plainly: Renoprotective activity against cisplatin-induced cytotoxicity in pig LLC-PK1 cells assessed as decrease in cleaved caspase-3 level by western blot analysis in presence of 25 uM cisplatin. It is filed as functional, cell-based. To be noted: Sus scrofa. In a few lines:
(§2)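 LLC-PK1 cells were exposed to cisplatin together with several concentrations of test compound. Phospho-JNK, p53 and cleaved caspase-3 protein levels were measured 24 h after cisplatin treatment.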
A general note: Immunoblotting shows a protein as a band on a membrane.

For test [4], the system named is LLC-PK1. Put plainly: Renoprotective activity against cisplatin-induced cytotoxicity in pig LLC-PK1 cells assessed as decrease in p53 level at 2.5 uM by western blot analysis in presence of 25 uM cisplatin. In kind it is functional, cell-based. To be noted: Sus scrofa. In a few lines: as §2
In test [5] the test system is LLC-PK1. Put plainly: Renoprotective activity against cisplatin-induced cytotoxicity in pig LLC-PK1 cells assessed as increase in cell survival at >1 uM by cell imaging analysis in presence of 25 uM cisplatin. In kind it is functional, cell-based. To be noted: Sus scrofa.
Test [6] deals with LLC-PK1. Put plainly: Renoprotective activity against cisplatin-induced cytotoxicity in pig LLC-PK1 cells assessed as decrease in phoshorylated JNK level by western blot analysis in presence of 25 uM cisplatin. It is filed as functional, cell-based. To be noted: Sus scrofa. In a few lines:
as §2

For test [7], the system named is LLC-PK1. Description: Renoprotective activity against cisplatin-induced cytotoxicity in pig LLC-PK1 cells assessed as decrease in apoptotic cells at 25 uM after 24 hrs by Tali image-based cytometer analysis in presence of cisplatin. It is filed as functional, cell-based. To be noted: Sus scrofa. In a few lines: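 LLC-PK1 cells were co-treated with cisplatin and test compound, then stained so that dead cells show red and apoptotic cells green. The percentage of apoptotic cells was counted on a Tali image-based cytometer.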

Structures are written as SMILES. Activity calls are given as the source filed them. No cut-off for these calls is given here. Where only a bound is given, the exact number is not on record here.

Turning to `S=C=NCCc1ccc(N=C=S)cc1`, the Activity in test [1] is reported as above 80%.

As for `S=C=NCc1cccc(Cl)c1`, the Activity in test [1] is above 80%.

In the case of `C[S+]([O-])CCCCN=C=S` (stereo not given) [SULFORAPHANE], the Activity in test [2] was above 77%.

Regarding `S=C=NCC(c1ccccc1)c1ccccc1`, the Activity entry was “Dose-dependent effect” in test [3], “Dose-dependent effect” in test [6] and 93% in test [1]. Also, the result in test [4], in test [5] and in test [7] was Active.

As to `Oc1ccc(CCN=C=S)cc1`, the Activity in test [1] is given as above 80%.

Values taken from ChEMBL document CHEMBL3580585, “The synthesis of sulforaphane analogues and their protection effect against cisplatin induced cytotoxicity in kidney cells” (2014).
